High-throughput results (PubChem BioAssay)
VLA-4 inh – inhibition in a human VLA-4 binding assay | VLA-4 expressing cells, ligand binding flow cytometry | inhibition, % (about 7 µM as worked out from the volumes in the protocol) | hit rate 0.2% among 330,000 | AID 2557; in the data active = inhibition above about 50%
TAAR1 agonist – human TAAR1 agonism. Q96RJ0. activation, % at 3 µM. hit rate 0.99% among 360,000. CHO RD-HGA16 TAAR1, Fluo-8 calcium fluorescence; vehicle wells 0%, saturating PEA agonist 100%;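 active = activation above the mean activation of all test compounds in the run plus 3 SD, cut at about 38% in these data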
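Assay system: CHO-derived RD-HGA16 cells with stable Gα16 and human TAAR1; timing: 17-24 h seeding, 75 min 37 °C dye, 30 min RT; read-out: % activation from peak over basal fluorescence ratio, DMSO-to-PEA scaled; measured by: kinetic Fluo-8 calcium fluorescence; benchmarks: low control DMSO, high control PEA (EC100); doses: 3 µM single concentration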
TAAR1 antag – antagonists of human TAAR1; CHO RD-HGA16 TAAR1, Fluo-8 calcium fluorescence, antagonist; inhibition, % at 3 µM; hit rate 1.5% among 360,000; AID 624466;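 active = inhibition above a per-plate cutoff, the mean inhibition of test compounds on that plate plus 3 SD, cut at about 49% in these data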
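Test system: CHO RD-HGA16 cells bearing hTAAR1 | Reagent: β-PEA, EC80 | Compound dosing: 3 µM, single point | Schedule: Dye loading 75 min at 37 °C, then 30 min room temperature | Signal: Calcium fluorescence with Fluo-8 | Evaluation: Percent inhibition of PEA-evoked calcium signal, max/basal emission ratio | Control set: DMSO-only wells and EC80 β-PEA-stimulated wells | Repeats: Singlicate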
Rce1 inhib – yeast Ras-converting enzyme inhibition; Q03530; yeast membranes, quenched prenylated peptide cleavage fluorescence; calls only; hit rate 0.27% among 290,000; AID 2563;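 active = fall in fluorescence gain of 50% or more versus controls, with final raw signal at or below 3038400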
Target sequence (Q03530 whole entry, looked up): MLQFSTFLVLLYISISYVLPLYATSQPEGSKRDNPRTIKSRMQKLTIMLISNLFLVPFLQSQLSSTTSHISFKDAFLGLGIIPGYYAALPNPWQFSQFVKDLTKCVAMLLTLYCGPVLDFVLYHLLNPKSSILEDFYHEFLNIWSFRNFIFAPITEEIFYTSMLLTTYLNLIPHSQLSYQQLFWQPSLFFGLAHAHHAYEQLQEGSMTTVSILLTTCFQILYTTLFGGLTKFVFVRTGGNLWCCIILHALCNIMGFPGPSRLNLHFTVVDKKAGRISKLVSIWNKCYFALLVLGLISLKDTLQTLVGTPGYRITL
Platelet DG rel – platelet dense granule release activity | human platelet-rich plasma, SFLLRN dense granule ATP release, luminescence | inhibition, %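 (compounds screened at 7.5 µM in platelet-rich plasma)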 | hit rate 0.22% among 300,000 | AID 1663;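 active = mean replicate score, as percent of positive control, at or above 50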
TAAR1 ag confirm – confirmation of human TAAR1 agonists; shares compounds with TAAR1 agonist; CHO RD-HGA16 TAAR1, Fluo-8 calcium fluorescence; scaled: DMSO 0%, maximal phenethylamine 100%; activation, % at 3 µM; hit rate 82% among 2,400; AID 651783;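 active = activation above a cutoff set at the run's mean compound activation plus 3 SD, cut at about 39% in these data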
Ga16 nonsel ag – nonselective agonist in parental cells, TAAR1 agonist counter-screen; shares compounds with TAAR1 agonist; CHO-Ga16 parental, Fluo-8 calcium fluorescence; normalized to maximal ATP response, DMSO zero; activation, % at 3 µM; hit rate 50% among 2,400;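 active = activation above the run cutoff, the mean activation over all tested wells plus 3 SD, cut at about 12% in these data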
TAAR1 desens – counter-screen for human TAAR1 agonists: agonists that desensitize TAAR1 | CHO RD-HGA16 hTAAR1, Fluo-8 calcium, beta-PEA response inhibition | AID 651951 | inhibition, % at 3 µM | shares compounds with TAAR1 agonist | hit rate 46% among 2,400;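 active = inhibition above the run cutoff, the mean inhibition of all test compounds plus 3 SD, cut at about 49% in these data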;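 note: beta-PEA stimulus applied at its EC80; loss of beta-PEA calcium signal after compound pretreatment read as receptor desensitization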
Ga16 antag count – nonselective Ga16 antagonist in TAAR1 agonist counter-screen; inhibition, % at 3 µM; CHO-Ga16 ATP-induced calcium, Fluo-8 fluorescence; AID 651952; hit rate 39% among 2,400; shares compounds with TAAR1 agonist;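 active = inhibition above the plate's mean compound inhibition plus 3 SD, computed per plate, cut at about 22% in these data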
Large screens that a line does not name were inactive (follow-up assays come after a bar, where shown). Shown are actives, neighbours in structure and some others; about 2.6% of the full set was active somewhere.

O=C(CCS(=O)(=O)c1ccc(Cl)cc1)Nc1nccs1	none (no result: VLA-4 inh, Rce1 inhib, Platelet DG rel)
O=C(NC(Nc1nc2ccc([N+](=O)[O-])cc2s1)(C(F)(F)F)C(F)(F)F)c1cccnc1	none
Cc1ccc(NC(=O)CCCCCC2NC(=O)NC2C)cc1 (stereo not drawn)	none (no result: TAAR1 agonist, TAAR1 antag)
COc1cc(CN2CCc3ccccc3C2)cc([N+](=O)[O-])c1O	TAAR1 agonist 97.9, TAAR1 antag 58.8 (no result: Rce1 inhib) | TAAR1 ag confirm 98.2 | Ga16 nonsel ag inactive | TAAR1 desens 77.2 | Ga16 antag count inactive
O=C(CCS(=O)(=O)c1ccc2c(c1)NC(=O)CS2)NCCc1ccccc1	TAAR1 agonist 68 | TAAR1 ag confirm 68 | Ga16 nonsel ag inactive | TAAR1 desens inactive | Ga16 antag count inactive
CC(=O)N1CCN(Cc2nc3cc(NC(=O)COc4cccc(C)c4)ccc3n2C)CC1	none
O=C(OCCN1C(=O)c2cccc3c(N4CCOCC4)ccc(c23)C1=O)c1ccc(Cl)cc1Cl	none
Cc1cc(C(=O)CSc2nnnn2C)c(C)n1CCc1ccc(F)cc1	TAAR1 agonist 44 | TAAR1 ag confirm 63 | Ga16 nonsel ag inactive | TAAR1 desens inactive | Ga16 antag count inactive
CCOC(=O)c1ccc(NC(=S)N2CCSC2c2ccc(Cl)cc2)cc1 (stereo not drawn)	TAAR1 agonist 122.6, TAAR1 antag 105.2 | TAAR1 ag confirm 136.5 | Ga16 nonsel ag 93.7 | TAAR1 desens 105.9 | Ga16 antag count 79.6
CN1CCN(/N=C/c2ccc(N(C)c3ccccc3)cc2)CC1	none
NC1=NC2(CCCCC2)N=C(Nc2ccc(Br)cc2)N1	TAAR1 agonist 44.3 | TAAR1 ag confirm 68.6 | Ga16 nonsel ag inactive | TAAR1 desens inactive | Ga16 antag count inactive
NCCNC(=O)Cc1cccc(NC(=O)Cc2ccc(Nc3ncnc4c3ncn4[C@@H]3O[C@H](CO)[C@@H](O)[C@H]3O)cc2)c1	none
Cc1cc(C(=O)Cn2c(CO)nc3ccccc32)c(C)n1C	none
Cc1ccc(-c2nc(CS(=O)(=O)CC(=O)N3CCc4ccccc4C3)c(C)o2)cc1	TAAR1 agonist 66.2 | TAAR1 ag confirm 82.3 | Ga16 nonsel ag inactive | TAAR1 desens 64.5 | Ga16 antag count inactive
CCN(CC)c1ccc2cc(-c3nc(-c4ccc(OC)cc4)cs3)c(=O)oc2c1	TAAR1 agonist 450.5, TAAR1 antag 104.8 (no result: VLA-4 inh, Rce1 inhib, Platelet DG rel) | TAAR1 ag confirm 355.2 | Ga16 nonsel ag 606.4 | TAAR1 desens 88.8 | Ga16 antag count 96.3
COc1ccc(NC(=S)N2CCc3ccccc3C2)cc1	TAAR1 agonist 84, TAAR1 antag 53 | TAAR1 ag confirm 93 | Ga16 nonsel ag inactive | TAAR1 desens inactive | Ga16 antag count inactive
FC(F)(F)c1ccc2c(c1)nc1n2CCCC1	none
O=C(NCc1ccc(Cl)cc1)c1ccc(Cn2cc(C(F)(F)F)ccc2=O)cc1	TAAR1 agonist 66 | TAAR1 ag confirm inactive | Ga16 nonsel ag 24 | TAAR1 desens inactive | Ga16 antag count 26
CC(C)c1ccc(NC(=O)[C@@H](C)NC(=O)[C@@H]2Cc3ccccc3CN2)cc1	TAAR1 agonist 78 | TAAR1 ag confirm inactive | Ga16 nonsel ag 12 | TAAR1 desens inactive | Ga16 antag count inactive
CC1=C(C(=O)N(C)C)CC(CC(=O)NCc2cccs2)C(=O)N1CCCN1CCCC1=O (stereo not drawn)	none (no result: VLA-4 inh, Rce1 inhib, Platelet DG rel)
O=c1ccc2ccc(OCc3nnc(-c4ccccc4Br)o3)cc2o1	none
COc1ccc(-c2nnc(N)s2)cc1	none (no result: Rce1 inhib, Platelet DG rel)
COC(=O)C1=C(C)N(Cc2cccc(C(F)(F)F)c2)C(=NCc2cc(OC)c(OC)c(OC)c2)NC1c1ccccc1 (stereo not drawn)	TAAR1 agonist 44 (no result: VLA-4 inh, Rce1 inhib, Platelet DG rel) | TAAR1 ag confirm inactive | Ga16 nonsel ag inactive | TAAR1 desens inactive | Ga16 antag count inactive
